The nature of data set [1]: (§1) Cytotoxicity against human Huh7.5.1 cells after 72 hrs by ATPlite assay. Type of data set: cell-based. The settings on record: Huh7.5.1 cells. A digest of the protocol: (§2)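 Compounds in DMSO added to cells at a range of concentrations. ATP measured by ATPlite after 72 h. DMSO held at 0.5% final in all wells, including controls. Triplicate per concentration. CC50 obtained by log-transforming doses and fitting a variable-slope four-parameter regression.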
On the technique in general: ATP-based viability assays read luminescence as a measure of living cells.

The subject of another data set is Hepatitis C virus. Description: Antiviral activity against HCV JFH-1 infected in human Huh7.5.1 cells assessed as reduction in NS3/NS5A expression by Western blot analysis. Format: functional, organism-based, Hepacivirus hominis. A digest of the protocol:
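Huh7.5.1 human hepatoma cells infected with HCV (JFH-1) at MOI 0.05 for 5 h; inoculum then replaced with fresh medium containing compound, three concentrations each. DMSO solvent control ≤0.5% final. Lysates run on SDS-PAGE and Western blotted for NS3 and NS5A, reprobed for actin as loading control. IC50 estimated from pixel intensity of viral protein bands.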
A general note: In western blotting, separated proteins are transferred to a membrane and probed.

A short description of data set [2]: Selectivity index, ratio of CC50 for human Huh7.5.1 cells to IC50 for HCV JFH1 infected in human Huh7.5.1 cells. Type of data set: toxicity, cell-based. The following applies: for selectivity ratio: Huh7.5.1 cells, HCV JFH1-infected Huh7.5.1 cells, read-out: Ratio CC50/IC50.
A further data set has as its system Huh7.5.1. The data set is described as §1. Type of data set: cell-based. The settings on record: huh7.5.1, 72 h. A digest of the protocol:
as §2

The mark [3] stands for this setting: Hepatitis C virus, JFH-1, Huh-7.5.1.

This note sets out measurements from ChEMBL document CHEMBL4382252, “1,4-Benzodioxane Lignans: An Efficient, Asymmetric Synthesis of Flavonolignans and Study of Neolignan Cytotoxicity and Antiviral Profiles” (J Nat Prod, 2018).

A word on the CC50: it is the concentration at which the toxic effect on the cells reaches its halfway point. For orientation: IC50 means the concentration that gives 50% inhibition.

Bounds are passed on as bounds.

Take `COc1cc([C@H]2Oc3cc(/C=C/CO)cc(OC)c3O[C@@H]2CO)cc(OC)c1O`: in data set [1], half-maximal cytotoxicity (CC50 at 72 h) was put at 464 µM. Besides, in the data set on Hepatitis C virus (setting [3]), the IC50 was 200 µM. The selectivity ratio in data set [2] was found to be 2.32.

`COc1cc([C@H]2Oc3cc(/C=C/CO)cc(OC)c3O[C@@H]2C)cc(OC)c1OC` yielded a CC50 at 72 h in data set [1] of 129 µM. Moreover, the IC50 in the data set with Hepatitis C virus (setting [3]) turned out to be 50 µM. In addition, the selectivity ratio in data set [2] was determined as 2.57.

Consider `COc1cc([C@H]2Oc3cccc(OC)c3O[C@@H]2C)cc(OC)c1OC`, for which, in data set [1], the CC50 at 72 h is 50.2 µM. The IC50 in the data set with Hepatitis C virus (setting [3]) was 40 µM. In addition, the selectivity ratio in data set [2] amounted to 1.25.

As to `C=CCc1cc(OC)c2c(c1)O[C@H](c1cc(OC)c(OC)c(OC)c1)[C@@H](C)O2`, the midpoint of cytotoxicity in data set [1], the CC50 at 72 h, lay at 36.2 µM. In addition, the IC50 with Hepatitis C virus (setting [3]) is 30 µM. For the same compound, in data set [2], the selectivity ratio worked out at 1.21.

On to `C=CCc1cc(OC)c2c(c1)O[C@H](c1ccc3c(c1)OCO3)[C@@H](C)O2`, for which, in data set [1], the CC50 at 72 h was above 125 µM. In addition, the IC50 with Hepatitis C virus (setting [3]) was 20 µM. The selectivity ratio in data set [2] was above 6.25.

`COc1cc([C@H]2Oc3cc(/C=C/C=O)cc(OC)c3O[C@@H]2C)cc(OC)c1OC`: the CC50 at 72 h in data set [1] is 47.6 µM. The IC50 in the data set on Hepatitis C virus (setting [3]) is 25 µM. Also, in data set [2], the selectivity ratio worked out at 1.91.

In data set [1], `COc1cc(C2Oc3cc([C@H]4Oc5cc(O)cc(O)c5C(=O)[C@@H]4O)ccc3OC2CO)ccc1O` (stereo not given in full) [SILIBININ] had a CC50 at 72 h of 80 µM. Moreover, in the data set on Hepatitis C virus (setting [3]), the IC50 worked out at 60 µM. Besides, the selectivity ratio in data set [2] came to 1.33.

As for `COc1cc([C@H]2Oc3cc([C@H]4Oc5cc(O)cc(O)c5C(=O)[C@@H]4O)ccc3O[C@@H]2CO)ccc1O` [SILYBIN A], the CC50 at 72 h in data set [1] amounted to 80 µM. For the same compound, the IC50 with Hepatitis C virus (setting [3]) amounted to 50 µM. Moreover, in data set [2], the selectivity ratio was 1.6.

Turning to `COc1cc([C@@H]2Oc3cc([C@H]4Oc5cc(O)cc(O)c5C(=O)[C@@H]4O)ccc3O[C@H]2CO)ccc1O` [SILYBIN B], the half-maximal cytotoxic concentration (CC50) at 72 h in data set [1] was found to be 68.7 µM. Also, the IC50 with Hepatitis C virus (setting [3]) was 50 µM. Moreover, in data set [2], the selectivity ratio amounted to 1.37.

In the data set with Huh7.5.1, SILYMARIN had a CC50 of 100 µM. Further, the IC50 with Hepatitis C virus amounted to 80 µM. For the same compound, the “Ratio CC50/IC50” value in data set [2] is on record as 1.25.
